In ChEMBL document CHEMBL1275349 (J Med Chem, 2010):
Active and inactive are the calls of the source. No cut-off for these calls is given here.

Columns and labels:
[1] = (§1) Agonist activity at NAADP receptor in sea urchin egg homogenate assessed as induction of Ca2+ release by Fluo-3 staining based fluorimetric assay; assay type: functional, Strongylocentrotus purpuratus
[2] = tested on: Strongylocentrotus purpuratus; assay: Binding affinity to NAADP receptor in sea urchin microsomes assessed as fold increase in IC50 for displacement of [32P]NAADP from receptor relative to NAADP; conditions: Microsome
Procedure, shortened: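 Competition binding in sea urchin egg homogenate: 0.2 nM [32P]NAADP plus seven competitor concentrations, incubated together 90 min at 4 °C, in triplicate. Filtered, washed, filter-bound radioactivity counted by liquid scintillation. IC50 from fitted curves over ≥3 experiments; fold value is relative to NAADP IC50.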

[3] = tested on: Strongylocentrotus purpuratus; assay: Agonist activity at NAADP receptor in sea urchin egg homogenate assessed as desensitization of NAADP-induced Ca2+ release at => 1 nM treated for 9 mins before NAADP challenge by Fluo-3 staining based fluorimetric assay; assay type: functional, tissue-based
Procedure, shortened: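 Strongylocentrotus purpuratus egg homogenate (1.25% v/v) diluted in intracellular medium: 250 mM potassium gluconate pH 7.2, 0.5 mM ATP, 4 mM […], creatinine kinase, 3 μM Fluo-3; 17 °C. Ca2+ release read as fluorescence (ex 490/em 535 nm); EC50 from plateau maximum vs concentration, mean of ≥3 determinations. For desensitization, 9 min pretreatment, then 1 μM NAADP challenge; mean±SEM, n = 3.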

[4] = tested on: Strongylocentrotus purpuratus; assay: Agonist activity at NAADP receptor in sea urchin egg homogenate assessed as fold increase in EC50 for induction of Ca2+ release relative to NAADP; assay type: functional, tissue-based
[5] = Displacement of [32P]NAADP from NAADP receptor in sea urchin microsomes after 90 mins by liquid scintillation counting; set-up: species or system Strongylocentrotus purpuratus, Microsome
Procedure, shortened: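 Competition binding in sea urchin egg homogenate: 0.2 nM [32P]NAADP plus seven competitor concentrations, incubated together 90 min at 4 °C, in triplicate. Filtered, washed, filter-bound radioactivity counted by liquid scintillation.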

[6] = tested on: Strongylocentrotus purpuratus; assay: as §1; assay type: functional
[7] = tested on: Strongylocentrotus purpuratus; assay: Agonist activity at NAADP receptor in sea urchin egg homogenate assessed as induction of Ca2+ release at 2 nM by Fluo-3 staining based fluorimetric assay; assay type: functional, tissue-based

Row | Compound | EC50 [1] [µM] | fold change (FC) [2] | Activity [3] | fold change (FC) [4] | IC50 [5] [µM] | Activity [6] | Activity [7]
1 | CCCCc1cc[n+]([C@H]2O[C@@H](COP(=O)(O)OP(=O)(O)OC[C@H]3O[C@@H](n4cnc5c(N)ncnc54)[C@H](OP(=O)(O)O)[C@@H]3O)[C@H](O)[C@@H]2O)cc1C(=O)[O-] | > 1000 | 303 | Active | > 50000 | 0.465 |  | 
2 | [N-]=[N+]=Nc1cc(C(=O)[O-])c[n+]([C@H]2O[C@@H](COP(=O)(O)OP(=O)(O)OC[C@H]3O[C@@H](n4cnc5c(N)ncnc54)[C@H](OP(=O)(O)O)[C@@H]3O)[C@H](O)[C@@H]2O)c1 | 1.69 | 11 | Active | 90 | 0.018 |  | 
3 | Nc1cc(C(=O)[O-])c[n+]([C@H]2O[C@@H](COP(=O)(O)OP(=O)(O)OC[C@H]3O[C@@H](n4cnc5c(N)ncnc54)[C@H](OP(=O)(O)O)[C@@H]3O)[C@H](O)[C@@H]2O)c1 | 0.0274 | 1.1 | Active | 1.5 | 0.0017 | Dose-dependent effect | Active
4 | Nc1cc[n+]([C@H]2O[C@@H](COP(=O)(O)OP(=O)(O)OC[C@H]3O[C@@H](n4cnc5c(N)ncnc54)[C@H](OP(=O)(O)O)[C@@H]3O)[C@H](O)[C@@H]2O)cc1C(=O)[O-] | 4.41 | 88 | Active | 235 | 0.141 |  | 
5 | Cc1cc[n+]([C@H]2O[C@@H](COP(=O)(O)OP(=O)(O)OC[C@H]3O[C@@H](n4cnc5c(N)ncnc54)[C@H](OP(=O)(O)O)[C@@H]3O)[C@H](O)[C@@H]2O)cc1C(=O)[O-] | 42.2 | 93 | Active | 2200 | 0.149 | Dose-dependent effect | 
6 | Nc1ncnc2c1ncn2[C@@H]1O[C@H](COP(=O)(O)OP(=O)(O)OC[C@@H]2O[C@H]([n+]3cc(C(=O)[O-])cc(C(=O)O)c3)[C@@H](O)[C@H]2O)[C@@H](O)[C@H]1OP(=O)(O)O | > 1000 | > 60000 | Active | > 50000 | > 100 |  | 
7 | CCc1cc(C(=O)[O-])c[n+]([C@H]2O[C@@H](COP(=O)(O)OP(=O)(O)OC[C@H]3O[C@@H](n4cnc5c(N)ncnc54)[C@H](OP(=O)(O)O)[C@@H]3O)[C@H](O)[C@@H]2O)c1 | 0.352 | 23 | Active | 18 | 0.037 |  | 
8 | Nc1ncnc2c1ncn2[C@@H]1O[C@H](COP(=O)(O)OP(=O)(O)OC[C@@H]2O[C@H]([n+]3ccc(-c4ccccc4)c(C(=O)[O-])c3)[C@@H](O)[C@H]2O)[C@@H](O)[C@H]1OP(=O)(O)O | > 1000 | 540 | Active | > 50000 | 0.859 |  | 
9 | Nc1ncnc2c1ncn2[C@@H]1O[C@H](COP(=O)(O)OP(=O)(O)OC[C@@H]2O[C@H]([n+]3cccc(C(=O)[O-])c3)[C@@H](O)[C@H]2O)[C@@H](O)[C@H]1OP(=O)(O)O |  |  |  |  |  | Dose-dependent effect | 
10 | Cc1cc(C(=O)[O-])c[n+]([C@H]2O[C@@H](COP(=O)(O)OP(=O)(O)OC[C@H]3O[C@@H](n4cnc5c(N)ncnc54)[C@H](OP(=O)(O)O)[C@@H]3O)[C@H](O)[C@@H]2O)c1 | 0.043 | 1.2 | Active | 2.3 | 0.0019 | Dose-dependent effect | Active
